According to ChEMBL document CHEMBL1132422, “Synthesis and evaluation of 2-amino-9-(1, 3-dihydroxy-2-propoxymethyl)- 6-fluoropurine mono- and diesters as potential prodrugs of ganciclovir” (J Med Chem, 1999):
Values after ≈ are worked out from the molar mass of the structure shown.

Legend:
[1] = Compound was tested for its half life period at pH 8.0 using Sodium phosphate buffer; type: ADME
How it was run: (§1)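 Compound incubated in buffer (HCl/NaCl at pH 1.2; sodium phosphate at pH 6.0, 7.4, 8.0), sampled and analysed by C18 reversed-phase HPLC. Gradient: 10 min 100% 0.1% phosphoric acid, 25 min linear to 45% of 80% MeCN/0.1% phosphoric acid, then 4 min isocratic, at 1 mL/min. UV detection at 245 nm. Half-life derived from remaining parent compound.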

[2] = Compound was tested for its half life period at pH 1.2 using HCl/NaCl buffer; type: ADME; how it was run: as §1
[3] = Compound was tested for its half life period at pH 6.0 using Sodium phosphate buffer; type: ADME; how it was run: as §1
Rattus norvegicus = assay: Total amount of Ganciclovir recovered in the urine over a 48 hr period after an oral dose of 0.1 mmol/kg to male SD rat; type: functional
How it was run: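 Single oral dose of 0.1 mmol/kg given to two male Sprague-Dawley rats (200-250 g). Urine collected for 48 h in metabolic cages, and total ganciclovir measured by C18 reversed-phase HPLC.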

[4] = Compound was tested for its half life period at pH 7.4 using Sodium phosphate buffer; type: ADME; how it was run: as §1
Human betaherpesvirus 5 = assay: In vitro antiviral (HCMV-AD169) activity of the compound (Concentration required to reduce 50% of the plaques) determined by plaque reduction assay.; type: functional, cell-based; settings: Human betaherpesvirus 5, AD169, HEL 299
How it was run: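 Confluent cells infected with about 50 PFU HCMV AD-169 per well, 1 h adsorption at 37 °C, 5% CO2. Inoculum replaced with EMEM containing 2% FBS, 1% methyl cellulose and compound at various concentrations. After 10 days, plaques fixed in methanol, stained with crystal violet and counted. EC50 from probit dose-response; quadruplicate, repeated twice.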

HEL 299 = assay: In vitro cytotoxicity of the compound (Concentration required to reduce OD value by 50%) in human embryonic lung fibroblast(HEL 299) cells determined by MTT assay.; type: functional
How it was run: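 HEL 299 cells seeded at 1 × 10^4 cells/well in EMEM and grown 24 h, then exposed to compound at various concentrations for 4 days at 37 °C, 5% CO2. MTT added for 4 h, formazan dissolved in DMSO, OD read at 540 nm. CC50 from probit dose-response; quadruplicate, repeated twice.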

[5] = Compound was tested for solubility in water at 25 degree C; type: ADME; settings: read-out: S
How it was run: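 Saturated aqueous solution of compound; UV absorbance at 245 nm compared against a standard curve to give solubility.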

Question: With `CC(C)C(=O)OCC(COC(=O)C(C)C)OCn1cnc2c(F)nc(N)nc21` as the compound, how does the half-life [1] read?
Answer: 120 h

Question: And the half-life [2]?
Answer: 1.23 h

Question: And the half-life [3]?
Answer: 29 days

Question: What about the “Ganciclovir recovered in urine over 48 h (% of dose)” value (shortened to “Ganciclovir recovered … (% of dose)”) (Rattus norvegicus) of the same compound?
Answer: 42%

Question: And the half-life [4]?
Answer: 168 h

Question: And the EC50 (Human betaherpesvirus 5)?
Answer: > 100 µM

Question: And the CC50 (HEL 299)?
Answer: > 100 µM

Question: What about the solubility [5] of the same compound?
Answer: 400 µg/mL (≈ 1.01 mM)

Question: With `CCCC(=O)OCC(CO)OCn1cnc2c(F)nc(N)nc21` (configuration not stated) as the compound, how does the half-life [1] read?
Answer: 288 h

Question: And the half-life [2]?
Answer: 1.15 h

Question: And the half-life [3]?
Answer: 51 days

Question: What about the “Ganciclovir recovered … (% of dose)” value (Rattus norvegicus) of the same compound?
Answer: 41%

Question: And the half-life [4]?
Answer: 504 h

Question: What about the EC50 (Human betaherpesvirus 5) of the same compound?
Answer: > 100 µM

Question: And the CC50 (HEL 299)?
Answer: > 100 µM

Question: And the solubility [5]?
Answer: 19400 µg/mL (≈ 59.3 mM)

Question: Which half-life [1] does the source give for `CC(=O)OCC(COC(C)=O)OCn1cnc2c(F)nc(N)nc21` here?
Answer: 72 h

Question: And the half-life [2]?
Answer: 1.03 h

Question: And the half-life [3]?
Answer: 30 days

Question: What about the “Ganciclovir recovered … (% of dose)” value (Rattus norvegicus) of the same compound?
Answer: 41%

Question: What about the half-life [4] of the same compound?
Answer: 192 h

Question: What about the EC50 (Human betaherpesvirus 5) of the same compound?
Answer: > 100 µM

Question: What about the CC50 (HEL 299) of the same compound?
Answer: > 100 µM

Question: And the solubility [5]?
Answer: 4200 µg/mL (≈ 12.3 mM)

Question: For `CC(=O)OCC(CO)OCn1cnc2c(F)nc(N)nc21` (configuration not stated), which half-life [1] is on record?
Answer: 168 h

Question: What about the half-life [2] of the same compound?
Answer: 1.02 h

Question: What about the half-life [3] of the same compound?
Answer: 56 days

Question: What about the “Ganciclovir recovered … (% of dose)” value (Rattus norvegicus) of the same compound?
Answer: 29%

Question: And the half-life [4]?
Answer: 336 h

Question: And the EC50 (Human betaherpesvirus 5)?
Answer: > 100 µM

Question: And the CC50 (HEL 299)?
Answer: > 100 µM

Question: What about the solubility [5] of the same compound?
Answer: 44400 µg/mL (≈ 148 mM)

Question: Which results are given for `CCCC(=O)OCC(COC(=O)CCC)OCn1cnc2c(F)nc(N)nc21`?
Answer: half-life [1]: 96 h; half-life [2]: 1.08 h; half-life [3]: 39 days; Ganciclovir recovered in urine over 48 h (% of dose) (Rattus norvegicus): 35%; half-life [4]: 264 h; EC50 (Human betaherpesvirus 5): > 100 µM; CC50 (HEL 299): > 100 µM; solubility [5]: 600 µg/mL (≈ 1.51 mM)

Question: What does the source list for `Nc1nc(F)c2ncn(COC(CO)CO)c2n1`?
Answer: half-life [1]: 720 h; half-life [2]: 1.03 h; half-life [3]: 107 days; Ganciclovir recovered in urine over 48 h (% of dose) (Rattus norvegicus): 8%; half-life [4]: 1660 h; EC50 (Human betaherpesvirus 5): > 100 µM; CC50 (HEL 299): > 100 µM; solubility [5]: 11300 µg/mL (≈ 43.9 mM)

Question: Which half-life [1] does the source give for `CCC(=O)OCC(COC(=O)CC)OCn1cnc2c(F)nc(N)nc21` here?
Answer: 48 h

Question: And the half-life [2]?
Answer: 1.38 h

Question: And the half-life [3]?
Answer: 35 days

Question: What about the “Ganciclovir recovered … (% of dose)” value (Rattus norvegicus) of the same compound?
Answer: 35%

Question: And the half-life [4]?
Answer: 168 h

Question: What about the EC50 (Human betaherpesvirus 5) of the same compound?
Answer: > 100 µM

Question: What about the CC50 (HEL 299) of the same compound?
Answer: > 100 µM

Question: What about the solubility [5] of the same compound?
Answer: 700 µg/mL (≈ 1.9 mM)

Question: Which results are given for `CCC(=O)OCC(CO)OCn1cnc2c(F)nc(N)nc21` (configuration not stated)?
Answer: half-life [1]: 168 h; half-life [2]: 1 h; half-life [3]: 37 days; Dose (Rattus norvegicus): 39%; half-life [4]: 408 h; EC50 (Human betaherpesvirus 5): > 100 µM; CC50 (HEL 299): > 100 µM; solubility [5]: 19000 µg/mL (≈ 60.6 mM)

Question: For `CC(C)C(=O)OCC(CO)OCn1cnc2c(F)nc(N)nc21` (configuration not stated), which half-life [1] is on record?
Answer: 336 h

Question: What about the half-life [2] of the same compound?
Answer: 1.08 h

Question: What about the half-life [3] of the same compound?
Answer: 56 days

Question: And the “Ganciclovir recovered … (% of dose)” value (Rattus norvegicus)?
Answer: 45%

Question: What about the half-life [4] of the same compound?
Answer: 768 h

Question: And the EC50 (Human betaherpesvirus 5)?
Answer: > 100 µM

Question: What about the CC50 (HEL 299) of the same compound?
Answer: > 100 µM

Question: What about the solubility [5] of the same compound?
Answer: 5700 µg/mL (≈ 17.4 mM)

Question: What does the source list for `Nc1nc2c(ncn2COC(CO)CO)c(=O)[nH]1` [GANCICLOVIR]?
Answer: Ganciclovir recovered in urine over 48 h (% of dose) (Rattus norvegicus): 3%; EC50 (Human betaherpesvirus 5): 0.63 µM; CC50 (HEL 299): > 100 µM; solubility [5]: 4300 µg/mL (≈ 16.8 mM)

Question: Which “Ganciclovir recovered … (% of dose)” value (Rattus norvegicus) does the source give for `CC(C)OCC(COC(C)C)OCn1cnc2cnc(N)nc21` [ROCICLOVIR] here?
Answer: 14%
